Bioassay records (PubChem)
MrgX1 allo act: positive allosteric modulators of MrgX1, primary screen, HEK293 cells, Fluo-4 calcium flux. Mas-related G-protein coupled receptor member X1 (Homo sapiens), Q96LB2. AID 588675, 2011. B-score at 10 µM. actives 0.63% (n = 310,000). FDSS; active compounds read high;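 active means plate-corrected calcium response at least 3 library SD above typical, normal starting fluorescence, not activating the receptor alone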;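 further: compound read alongside a low EC10 to EC30 dose of BAM8-22 agonist; peak minus trough fluorescence over baseline measured at the second addition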
Target sequence (Q96LB2 whole entry, looked up): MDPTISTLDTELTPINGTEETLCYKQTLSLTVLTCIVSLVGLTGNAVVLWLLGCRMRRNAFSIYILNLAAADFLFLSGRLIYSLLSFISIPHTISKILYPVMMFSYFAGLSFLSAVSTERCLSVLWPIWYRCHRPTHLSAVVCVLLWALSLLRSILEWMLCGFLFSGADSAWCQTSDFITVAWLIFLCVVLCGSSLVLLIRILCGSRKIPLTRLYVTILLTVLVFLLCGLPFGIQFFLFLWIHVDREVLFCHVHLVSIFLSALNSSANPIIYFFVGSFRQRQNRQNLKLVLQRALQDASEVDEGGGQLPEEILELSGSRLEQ
MrgX1 antag: antagonists of human MrgX1 receptor, primary screen, HEK293 cells, Fluo-4 calcium flux; BAM8-22 antagonism; active compounds read low; AID 588676, 2011; actives 1.3% (n = 310,000); B-score at 10 µM;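 active means calcium-response B-score plate-corrected more than 3 library SD below zero, starting fluorescence within 5 deviations, no agonist response on first addition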;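 further: peak minus trough fluorescence over baseline after final BAM8-22 challenge near maximal dose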
RGS4 pot: RGS4 potentiators or activators, primary screen, cell-based, HEK293 M3R inducible RGS4, calcium flux | carbachol calcium flux Fluo4; active compounds read low | actives 0.92% (n = 310,000) | B-score at 10 µM;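 active means B-score of the integrated calcium signal more than 4 SD below the library mean, with starting fluorescence not abnormally high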;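 further: negative B-score means reduced calcium response which marks RGS4 activation or potentiation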
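System: HEK293 FlpIn-TREx cells, stable M3R, doxycycline-inducible RGS4. Timing: overnight RGS4 induction, 30 min dye load 37 °C, 20 min compound RT. Also added: carbachol, ECmax concentration. Measured by: Fluo4 fluorescence kinetic imaging of calcium. Evaluation: integrated calcium ratio converted to B score.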
MrgX1 ag: agonists of human MrgX1 receptor, primary screen, HEK293 cells, Fluo-4 calcium flux; Mas-related G-protein coupled receptor member X1 (Homo sapiens), Q96LB2; Fluo-4 calcium fluorescence, agonist mode; active compounds read high; B-score at 10 µM; actives 0.44% (n = 310,000); AID 588627, 2011;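 active means calcium response B-score plate-corrected fluorescence ratio at least 3 library SD, with starting fluorescence B-score inside 5 SD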
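Assay system: MrgX1-expressing HEK293 cells / Amount: fifteen thousand cells per well / Doses: test compound in the initial addition of three / Timing: cells plated overnight, dye loaded 0.5 h 37 °C, 0.5 h room temperature / Technique: kinetic calcium dye fluorescence, Fluo-4 NW / Control set: positive and negative controls per plate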
RGS4 inh: RGS4 inhibitors, primary screen, cell-based, HEK293 M3R inducible RGS4, calcium flux. Regulator of G-protein signaling 4 (Homo sapiens), P49798. AID 463165, 2010. Fluo-4 calcium flux; active compounds read high; triggered by carbachol at its EC20. B-score at 10 µM. actives 0.45% (n = 310,000);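 active means B-score, a plate-corrected calcium signal, over three deviations above library mean, with baseline fluorescence within five deviations of library mean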;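 further: RGS4 expression induced by doxycycline in cells with stable M3 receptor; B-score is computed from the integrated fluorescence ratio over baseline after carbachol; higher B-score means a larger calcium signal and so more RGS4 inhibition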
Target sequence (P49798 whole entry, looked up): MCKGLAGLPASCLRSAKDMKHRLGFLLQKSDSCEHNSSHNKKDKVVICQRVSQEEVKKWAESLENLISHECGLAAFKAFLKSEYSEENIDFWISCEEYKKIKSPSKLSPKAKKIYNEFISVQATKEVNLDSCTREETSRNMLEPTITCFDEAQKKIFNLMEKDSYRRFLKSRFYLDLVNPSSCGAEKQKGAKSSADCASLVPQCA
Starred values were filed as active, the others as inactive; i = inactive; . = no result shown. Rows were chosen to be rich in hits. Some 3.5% of all compounds tested hit in one or more screens of this group.

SMILES	MrgX1 allo act	MrgX1 antag	RGS4 pot	MrgX1 ag	RGS4 inh
COc1ccc(CN2C(=O)c3ccccc3C(/C=N\OCc3ccc(C)cc3)C2=O)cc1 (centres undefined)	i	i	i	i	i
CCOc1cc(C(=S)N2CCN(C)CC2)ccc1OCC(=O)N1CCCC1	i	i	i	i	i
O=C1CC(c2ccccc2F)C2=C(COC2=O)N1 (centres undefined)	i	i	i	i	i
Cc1ncc([N+](=O)[O-])n1S(=O)(=O)c1cc(Br)ccc1Br	i	i	i	i	i
C=CCNC(=O)c1ccncc1	i	i	i	i	i
CCOc1ccccc1N1CCN(C(=O)c2cc(-c3cc(OC)ccc3OC)nc3ccccc23)CC1	i	i	-7.42*	i	i
COc1ccc(C2=NOC(C(=O)Nc3ccc4c(c3)OCCO4)C2)c(OC)c1 (centres undefined)	i	i	i	i	i
CC(NC(=O)C1CCN(c2nnc(N3CCCC3=O)s2)CC1)c1ccccc1 (centres undefined)	i	i	i	i	i
Cc1sc(NC(=O)c2ccco2)c(C(c2cccnc2)N2CCC(C)CC2)c1C (centres undefined)	i	i	-7.93*	i	i
CCn1c(C)cc(/C=C2/SC(=S)N(CC(=O)O)C2=O)c1C	17.1*	i	i	i	i
O=C(/C=C/c1ccccn1)c1ccc(Br)cc1O	i	i	.	i	.
O=[N+]([O-])c1ccc(NC(=S)NCCc2ccccc2)cc1	i	-4.87*	i	i	i
CCCCNc1c(-c2ccc(SC3CCCCC3)cc2)nc2ccccn12	i	i	i	i	i
C/C(=N\NC(=O)c1ccc(Cn2cc(Br)cn2)o1)c1cccc(NC(=O)C(C)C)c1	i	i	i	i	i
Oc1ccc(CCNc2ncnc3ccc(Cl)cc23)cc1	i	-5.57*	i	i	i
CCOC(=O)C1CCCN(C(=O)c2ccc(-c3ccc([N+](=O)[O-])cc3)o2)C1 (centres undefined)	i	i	-9.04*	i	i
CCNc1nc2cccnc2s1	i	i	i	i	i
Cc1ccc(C2NC(c3ccc(C)cc3)C(C)C(=NO)C2C)cc1 (centres undefined)	11.6*	i	i	i	i
c1ccc(Cc2ccc(OCCCNC3CCCC3)cc2)cc1	i	i	-12.3*	i	i
COc1ccccc1C(=O)NNC(=O)C1CC=CCC1 (centres undefined)	i	i	i	i	i
CCc1ccccc1NC(=O)C1CCN(c2cnccn2)CC1	i	i	i	i	i
COc1ccc(C)cc1NC(=O)CCNC(=O)Cn1cnc2ccccc2c1=O	i	i	i	i	i
COc1ccc(C/C(N)=N/O)cc1	i	-8.33*	i	i	i
S=C(NCCC(c1ccccc1)c1ccccc1)Nc1cccc(Cl)c1	i	i	-7.63*	i	i
CCOC(=O)Cn1c(=O)c(F)cn(Cc2ccc(OC)c([N+](=O)[O-])c2)c1=O	i	i	i	i	i
SMILES	MrgX1 allo act	MrgX1 antag	RGS4 pot	MrgX1 ag	RGS4 inh
CCOC(=O)C(CC)(CCC(=O)O)c1csc(Nc2ccc(C)cc2)n1 (centres undefined)	i	-7.39*	i	i	i
Cc1ccc(C2=CC(C)(c3ccc(C)cc3)Nc3nc(C(F)(F)F)nn32)cc1 (centres undefined)	i	i	-7.02*	i	i
O=C(NC1=NCCS1)c1cc(-c2ccc(F)cc2)nc2ccccc12	i	i	i	i	i
CC(/C=N/n1c(-c2cccnc2)n[nH]c1=S)=C\c1ccccc1	i	i	i	i	i
CCOc1ccc(NC(=O)CSc2nnc(Cc3cccn3C)n2-c2ccc(OC)cc2)cc1	i	-5.67*	i	i	i
c1ccc(Sc2ccccc2CN2CCCC2)cc1	i	i	-7.42*	i	i
CC1(C)CC2CC(C)(CN2S(=O)(=O)c2ccc(C(=O)Nc3cc(S(=O)(=O)N4CCOCC4)ccc3Cl)cc2)C1 (centres undefined)	i	i	-7.22*	i	i
COc1ccc(CC(=O)O/N=C(\N)Cc2ccc(OC)cc2)cc1	i	i	i	i	i
Cc1ccc2nc(-c3ccccc3)cc(C(=O)N(C)CC(=O)Nc3ccccc3Br)c2c1	i	i	-9.16*	i	i
Cc1csc(SCC(=O)NCc2ccccc2Cl)n1	i	i	i	i	i
Cc1ncc(CO)c2c1Oc1nc(-c3ccccc3F)nc(SCC(=O)N(C)c3ccccc3)c1C2	i	i	i	i	i
C=CCNC(=O)C1CC2Cn3c(nc4cc(Cl)c(Cl)cc43)C2N1C (centres undefined)	i	i	i	i	i
Cc1cc(N=Cc2c(O)ccc3ccccc23)no1	i	i	i	i	i
CCCC1(c2ccccc2)NC(=O)N(CC(=O)c2[nH]c(C)c(C(=O)OCC)c2C)C1=O (centres undefined)	i	i	i	i	i
CCOc1ccc(NC(=O)CSc2nnc(-c3ccncc3)n2CC2CCCO2)cc1 (centres undefined)	i	-6.67*	i	i	i
C=CCC(C)(NCc1ccccc1)c1ccc(C)cc1 (centres undefined)	7.55*	i	i	i	i
c1ccc(Cn2nnc3c(N4CCCC4)ncnc32)cc1	i	i	i	i	i
OCCN(CC#CC(O)(c1ccccc1)C1CCCCC1)CCO (centres undefined)	i	i	i	i	i
C/C(CC(=O)Nc1cccc2c1CCCC2)=N\NC=O	i	i	i	i	i
CC(=O)OCCCCCCCCCCC[N+]1(C)CCCCC1	i	i	-8.91*	i	i
COc1cccc(NC(=O)c2cc3ccccc3o/c2=N\O)c1	i	i	i	27*	i
